Hits are enriched below; roughly 3.9% of the tested compounds scored in any of these assays.
FLuc act counter – FLuc activators, initial screening, artefact control for FLuc-dependent activation tests, biochemical, ATPlite luminescence. ATPlite luciferase biochemical, 10 min; 0 = ATP-free wells, 1 = DMSO control. activation factor at 10 µM. AID 1027, 2008. Luciferin 4-monooxygenase (Photinus pyralis), P08659. 200,000 tested, under 10 active;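 active = luciferase activation factor, scaled between plate controls, of at least 2 with compound at 10 µM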
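System: Luciferase/luciferin detection reagent, cell-free biochemical luciferase assay | Medium: PBS buffer for ATP | Dosing: Test compounds dosed from 2 mM stocks in 100% DMSO | Timing: 10 min at ambient temperature | Signal: Luminescence measurement of luciferase light output | Evaluation: Luciferase activation, seen as luminescence increase over controls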
STAT1 act – STAT1 signaling activators, primary screen, cell-based, HTS, luciferase reporter; activation (% of control), % at 5.5 µM; AID 932, 2007; NIH 3T3 STAT1-luciferase reporter, IFN-gamma, luminescence; 100% = IFN-gamma alone, no compound; hit rate 2.6% among 200,000;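 active = activation above the screen-wide mean activation plus 3 SD, cut at about 130% in these data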
Rad51 HR inh – human RAD51 strand exchange inhibitors, primary screen, biochemical, fluorescence; DNA repair protein RAD51 homolog 1 (Homo sapiens), Q06609; hRad51 DNA strand exchange, fluorescence dequenching; inhibition, % at 10 µM; hit rate 0.085% among 200,000;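 active = inhibition above 40% at the single screening dose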
Target sequence (Q06609 whole entry, looked up): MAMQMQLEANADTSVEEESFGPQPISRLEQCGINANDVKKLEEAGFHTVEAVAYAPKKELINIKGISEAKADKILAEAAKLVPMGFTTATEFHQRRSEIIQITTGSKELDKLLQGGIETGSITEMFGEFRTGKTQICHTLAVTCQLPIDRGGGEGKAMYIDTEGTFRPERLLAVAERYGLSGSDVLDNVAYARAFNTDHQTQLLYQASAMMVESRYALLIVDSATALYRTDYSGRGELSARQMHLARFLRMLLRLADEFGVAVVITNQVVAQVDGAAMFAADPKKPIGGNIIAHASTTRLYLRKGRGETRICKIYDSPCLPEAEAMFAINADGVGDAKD
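Read-out basis: percent inhibition relative to plate controls and blanks / Assay system: human Rad51 nucleoprotein filaments preassembled on unlabelled ssDNA / Timing: filaments 15 min 37 °C, then compound 30 min / Control set: per-plate controls and blanks / Technique: fluorescence dequenching at 485/520 nm / Compound: 10 µM final, single point / Also added: Fluorescein- and BHQ1-tagged 47-mer duplex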
NF-kB neuron act – activators of NF-kB expression in neurons, primary screen, cell-based, HTS; human neuronal cells, NF-kB reporter expression; hits give high values; hit rate 1.6% among 190,000; fold change at 12.5 µM; AID 1239, 2008; in the data active = fold change above about 3.3
APP 5'UTR act – activators of APP 5'UTR luciferase reporter, primary screen, SH-SY5Y cells | SH-SY5Y APP 5'UTR luciferase reporter, luminescence; zero percent = DMSO vehicle wells | activation, % at 2 µM | hit rate 1% among 190,000 | AID 1276, 2008;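 active = activation above a set limit, based on mean plus 3 SD of controls, cut at about 140% in these data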
FLuc inhib CS – firefly luciferase enzyme inhibitors, primary screen, artefact control for luciferase-based inhibitor screens, biochemical, luminescence, ATPLite; hit rate 1.5% among 200,000; 10 min; AID 1006, 2008; Luciferin 4-monooxygenase (Photinus pyralis), P08659; inhibition, % at 10 µM;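 active = inhibition above about 50% when tested at 10 µM, limit read from the data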
Numbers stand for hits; . = inactive; / = no result shown.

SMILES	FLuc act counter	STAT1 act	Rad51 HR inh	NF-kB neuron act	APP 5'UTR act	FLuc inhib CS
COC(=O)c1nn(-c2nc(-c3cccc(OC)c3)cc(C(F)(F)F)n2)cc1[N+](=O)[O-]	.	.	.	.	.	.
O=[N+]([O-])c1ccccc1/C=N/NC1=NCCCCC1	.	133	.	.	.	.
OC(CNCc1ccccc1Cl)C(F)(F)F (centres undefined)	.	.	.	.	.	.
Cc1cc(N2CCCCC2)n2nc(C)c(-c3ccccc3)c2n1	.	.	.	.	.	.
Cc1ccc2c(C(=O)CNc3nncs3)c(C)[nH]c2c1	/	/	.	/	/	/
O=C(Oc1ccc2cc(Br)ccc2c1)N1CCCCCC1	.	131	.	.	.	.
Cc1cc(NC(=O)c2cc(-c3ccccc3)on2)no1	.	.	.	.	.	.
Cc1ccc(NC(=O)c2ccco2)cc1C	.	132	.	.	.	.
COc1ccc(-c2noc(-c3ccccc3Cl)n2)cc1OC	.	143.0	.	4.89	.	.
O=C(N/N=C1\CCCc2ccccc21)c1ccc([N+](=O)[O-])cc1	.	.	.	.	.	61.3
CSc1ccc(Cl)c(C(=O)Nc2ccc(Cl)cn2)c1	.	.	.	.	.	.
Cc1cc(C(=O)COC(=O)C2=NNC(=O)CC2)c(C)n1-c1ccccc1	.	.	.	.	.	64.5
Cc1noc(C)c1C(=O)N1CCC2(CC1)Oc1ccc(F)cc1C(=O)C21CC(c2ccc(Cl)cc2)=NO1 (centres undefined)	/	/	.	/	/	/
CNS(=O)(=O)c1cccc(C(=O)OCC(=O)Nc2ccc(-c3nc4ccc(C)cc4s3)cc2)c1	.	.	.	.	167	.
Cc1ccc(-n2c(C)cc(C(=O)COC(=O)c3ccc[nH]c3=O)c2C)cc1C	.	.	.	.	.	64.8
S=C(Nc1ccc2c(c1)OCO2)N1CCN(Cc2ccco2)CC1	.	.	/	.	.	92
COc1ccc(-c2nc(-c3ccc(Br)o3)no2)cc1OC	.	.	.	.	.	.
COc1cccc(OCC(=O)NNC(=S)Nc2ccc(Cl)cc2Cl)c1	.	.	.	.	.	.
CC(C)C(NC(=O)OCc1ccccc1)C(=O)N1CCOCCOCCOCC1 (centres undefined)	.	.	.	.	.	.
O=C(N/N=C\CCc1ccccc1)c1ccco1	.	134	.	.	.	.
Cc1ccnc(NC(=O)c2ccc(N3C(=O)CCC3=O)cc2)c1	.	.	.	.	.	79
COc1ccc(-c2noc(COc3ccc4c(c3)OCO4)n2)cc1	.	.	.	.	.	.
O=C(Nc1cccc(-c2nc3ccccc3s2)c1)c1cccs1	.	139.7	.	.	.	.
Cc1cc(N2CCCCC2)n2ncc(-c3ccccc3)c2n1	.	.	.	.	217	67
Cc1ccc(C(=O)Nc2ccc(Cl)cn2)cc1	.	.	.	6.6	172	74
SMILES	FLuc act counter	STAT1 act	Rad51 HR inh	NF-kB neuron act	APP 5'UTR act	FLuc inhib CS
NN=C1c2cc([N+](=O)[O-])ccc2-c2ccc([N+](=O)[O-])cc21	.	.	.	.	.	.
O=c1cc(-c2ccco2)oc2ccc(Cl)cc12	.	.	.	.	.	.
COc1ccccc1-c1ccc(SCc2ccc(C)cc2)nn1	.	.	.	.	.	.
Cc1ccc(C(=O)OCC(=O)c2c[nH]c3ccccc23)cc1	.	.	.	.	.	.
N#Cc1c(NC(=O)c2ccccc2)sc2c1CCCCC2	.	136	.	3.8	198	55
O=S(=O)(Nc1ncccn1)c1ccc(NC(=S)Nc2cccc(Cl)c2)cc1	/	/	.	/	/	/
Cc1cc(N2CCOCC2)n2ncc(-c3ccccc3)c2n1	.	.	.	.	142	84
O=C(c1cc2ccccc2o1)c1cccs1	.	145	.	.	/	.
CC(=O)NCCOc1cccc(OCCNC(C)=O)c1	.	.	.	.	.	.
NS(=O)(=O)c1ccc(N/N=C/c2ccc3c(c2)OCO3)c([N+](=O)[O-])c1	.	.	.	.	.	.
CCOC(=O)c1oc2ccc(/C=N/O)c(Cl)c2c1C	.	132	.	.	.	.
COc1cccc(-c2nc(-c3ccccn3)no2)c1OC	.	136	.	.	.	.
O=[N+]([O-])c1ccc(CN2C=NS(=O)(=O)c3ccccc32)cc1	.	.	.	.	.	.
COC(=O)c1ccc(C)c(NC(=O)CN(c2ccccc2)S(=O)(=O)N(C)C)c1	.	.	.	.	.	.
COc1ccc(OC)c(Nc2nc(NCCCN(C)C)nc(N)c2[N+](=O)[O-])c1	/	/	41	/	/	/
Cc1nnc(SCC(=O)N2CCN(c3ccccc3)CC2)n(N)c1=O	.	.	.	.	.	.
O=C1C2CC=CCC2C(=O)N1Cc1nnc(-c2ccccc2Br)o1 (centres undefined)	/	/	.	/	/	/
Cc1cc(C(=O)CN2CCCCC2)c(C)n1-c1ccc(F)cc1	.	130	.	.	.	.
O=C(Nc1ccc2oc(-c3cccnc3)nc2c1)c1cccnc1	.	.	.	.	.	.
c1csc(-c2cn3ccc4ccccc4c3n2)c1	.	144	.	4.7	.	53
CCC1C(=O)n2nc(-c3ccccc3)cc2N=C1C (centres undefined)	.	138	.	.	.	.
COCCn1c(C)cc(C(=O)COC(=O)c2ccc(NC(=O)CC#N)cc2)c1C	.	134	.	.	149	.
Cc1[nH]c2ccccc2c1/C=C/c1nc2ccccc2c(=O)[nH]1	/	/	.	/	/	/
Fc1cccc(/C=N/Nc2nc3ccccc3[nH]2)c1	.	141	.	.	.	.
COc1ccc(S(=O)(=O)n2[nH]c(=O)c(CCO)c2C)c([N+](=O)[O-])c1	.	.	.	.	.	.
SMILES	FLuc act counter	STAT1 act	Rad51 HR inh	NF-kB neuron act	APP 5'UTR act	FLuc inhib CS
COc1ccc(-c2noc(-c3ccc(Cl)cc3[N+](=O)[O-])n2)cc1OC	.	.	.	.	.	.
CC(C)N=c1scc(-c2cccs2)n1/N=C/c1ccc(O)c(O)c1O	.	.	.	.	.	.
O=C(/C=C/c1ccc(Cl)c([N+](=O)[O-])c1)Nc1ccc(NC(=O)c2ccco2)cc1	.	.	.	.	.	.
Cc1onc(-c2c(F)cccc2Cl)c1C(=O)O/N=C(\N)c1ccc([N+](=O)[O-])o1	/	/	.	/	/	/
Cc1ccc2c(c1)NC(=O)c1cccnc1N2	.	139.3	/	.	.	.
Cc1ccc(NC(=S)Nc2ccc3cn[nH]c3c2)c(C)c1	.	.	.	.	.	.
